# CHO parental Ca = ATP-evoked calcium signal inhibitors, parental CHO, primary screen, counter-screen for OX1R antagonist project, cell-based, fluorescence, Fluo-8 calcium dye | hit rate 0.63% among 330,000 | inhibition, % at 5.6 µM | AID 463079, 2010 | parental CHO-K1, ATP-induced calcium, Fluo-8 fluorescence;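 active = inhibition above that plate's mean sample inhibition plus 3 SD, cut at about 26% in these data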;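 note: 0% = ATP-challenged DMSO wells and 100% = DMSO wells without ATP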
#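 Material – parental CHO cells · Reagent – ATP stimulus · Compound – single nominal dose of 5.6 µM per compound · Detection – Fluo-8 fluorescence · Read-out basis – percent inhibition of calcium signal · Controls – ATP-challenged DMSO wells low, unchallenged DMSO wells high · Repeats – no replicates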
# OX1R antag-1 = OX1R (HCRTR1) antagonists, primary screen, fluorescence, CHO/OX1R cells, Fluo-8 calcium, orexin A. Orexin/Hypocretin receptor type 1 (Homo sapiens), O43613. Fluo-8 calcium fluorescence. inhibition, % at 5 µM. hit rate 0.43% among 330,000. AID 434989, 2010;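 active = inhibition above its plate's threshold, mean inhibition of all tested compounds on the plate plus 3 SD, cut at about 37% in these data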;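 note: 0% = orexin A challenge wells and 100% = SB-334867-A antagonist wells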
# GPR7 antagonist = GPR7 receptor antagonists, primary screen, cell-based, fluorescence, single concentration | Neuropeptides B/W receptor type 1 (Homo sapiens), P48145 | GPR7-expressing cells, fluorescence antagonist assay | inhibition, % at 4.4 µM | hit rate 1.1% among 290,000 | AID 1861, 2009; in the data active = inhibition above about 16%, passing the limit was not always enough;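 note: cells stimulated with the agonist NPW; 0% = agonist with vehicle and 100% = vehicle without agonist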
# OX1R antag-2 = antagonists of human orexin 1 receptor (OX1R); Orexin/Hypocretin receptor type 1 (Homo sapiens), O43613; OX1R-expressing cells, FRET antagonist read-out; inhibition, % at 6.6 µM; hit rate 1.8% among 330,000; AID 485270, 2010; in the data active = inhibition mostly above about 38%, no sharp cut-off; inactive = mostly below about 40%;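 note: 0% = agonist challenge alone and 100% = reference antagonist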
# GalR3 antag = GalR3 antagonists in HEK293 cells, primary screen, cell-based, fluorescence readout; inhibition, % at 3 µM; HEK293 GalR3-CNG cAMP membrane potential fluorescence; galR3 body fused to GalR1 C-terminus; Galanin receptor type 3 (Homo sapiens), O60755; hit rate 0.44% among 360,000; AID 651719, 2012;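 active = inhibition above the screen-wide average plus 3 SD, cut at about 13% in these data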;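 note: forskolin and galanin both at EC90 stimulate the cells; cAMP rise reported by CNG channel membrane potential dye signal; 0% = forskolin plus galanin with DMSO and 100% = forskolin alone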
# Target sequence (O60755 1-299 limits assumed): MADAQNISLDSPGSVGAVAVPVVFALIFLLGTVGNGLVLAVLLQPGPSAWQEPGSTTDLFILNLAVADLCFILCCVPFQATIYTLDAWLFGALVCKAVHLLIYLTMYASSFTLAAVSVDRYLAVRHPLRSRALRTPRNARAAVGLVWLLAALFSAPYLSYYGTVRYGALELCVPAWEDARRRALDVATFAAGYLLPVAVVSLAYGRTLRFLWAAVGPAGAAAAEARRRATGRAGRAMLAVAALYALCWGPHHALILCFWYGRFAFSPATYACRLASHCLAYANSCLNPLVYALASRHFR
# GPR7 antag cf = GPR7 receptor antagonists, confirmation, cell-based, fluorescence, single concentration; shares compounds with GPR7 antagonist; GPR7-expressing cells, calcium fluorescence antagonist mode; inhibition, % at 4.4 µM; hit rate 52% among 2,400; AID 1952, 2009; in the data active = inhibition above about 24%;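 note: stimulated with the GPR7 agonist NPW; 0% = agonist plus vehicle and 100% = vehicle alone without agonist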
# MCHR1 antag = MCHR1 antagonists in cells, counter-screen for GPR7 antagonist project, cell-based, fluorescence, human; shares compounds with GPR7 antagonist; MCHR1-expressing cells, fluorescence antagonist assay; inhibition, % at 4.4 µM; hit rate 62% among 2,400; in the data active = inhibition above about 22%;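 note: 0% = vehicle with agonist and 100% = vehicle without agonist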
# * hit, by the source's call; . = not tested or not shown. The list is not random: actives were taken first. Their share in the collection is about 3.1%.
SMILES,CHO parental Ca,OX1R antag-1,GPR7 antagonist,OX1R antag-2,GalR3 antag,GPR7 antag cf,MCHR1 antag
Cc1c(Cl)ccc2c1NC(=O)[C@]21N[C@@H](Cc2ccccc2)[C@H]2C(=O)N(c3ccc(F)cc3)C(=O)[C@H]21,5,19,36*,2,-4,67*,69*
CC(C)C(OC(=O)c1nsc(Cl)c1Cl)C(=O)NCc1ccccc1 (stereo unspecified),-12,-16,2,2,-8,.,.
CC1CN(C(=O)CCC(=O)NCc2ccc(Cl)cc2)c2ccccc2S1 (stereo unspecified),8,-4,0,7,1,.,.
Cc1ccc(NC(=O)Cn2c(=O)c3cccn3c3ccccc32)cc1,2,-9,2,4,-6,.,.
CCCCC(=O)Nc1ncc(S(=O)(=O)c2ccc([N+](=O)[O-])cc2)s1,0,5,35*,11,0,26*,25*
CCOCCCNC(=O)C1CCCN(S(=O)(=O)CC)C1 (stereo unspecified),-2,-14,-6,9,2,.,.
CC(=O)Nc1ccc(Oc2ccc([N+](=O)[O-])cc2Cl)cc1,-8,0,9,10,-2,.,.
COc1ccc(CCNC(=O)COc2cc(C)cc3oc(=O)cc(C)c23)cc1,-2,-12,26*,-2,-6,5,19
COc1cc(N2C[C@@]3(O)CC[C@@H](O)[C@@H](OC)[C@@H]3[C@@](C)(O)[C@@H]2CC=C(C)C)cc(OC)c1OC,.,.,.,.,-7,.,.
O=C(CSc1nnc(-c2cccnc2)o1)Nc1cccc(F)c1,-24,-7,.,11,-5,.,.
CN(c1cccnc1)c1ccc(NC(=O)CCc2c[nH]c3ccccc23)cc1Br,.,.,.,.,-8,.,.
CCS(=O)(=O)c1ncc(Cl)c(C(=O)Nc2ccc(S(=O)(=O)N3CCC(C)CC3)cc2)n1,41*,24,58*,47*,-10,89*,95*
Cc1ccc(Cl)cc1NC(=O)C1CC1c1ccccc1 (stereo unspecified),-8,-10,13,19,-9,.,.
CCOc1ccc(CCNC(=O)CCc2nnc3ccc(N4CCOCC4)nn23)cc1OCC,1,8,30*,8,4,1,4
COc1ccccc1N(C(C)=O)C1=C(Cl)C(=O)c2ccccc2C1=O,.,.,.,.,-6,.,.
Cc1cccc(C)c1OCC(=O)Nc1ccc2c(c1)C(=O)NC2=O,-10,-5,32*,30,1,27*,29*
COC(=O)c1ccc(/C=N\N2CCN(c3ccccc3)CC2)cc1,.,.,-18,.,-6,.,.
O=C(CSc1ccccc1)Nc1ccc2c(c1)C(=O)NC2=O,8,14,27*,19,-8,37*,36*
CN1CCN(C2=Cc3ccccc3Sc3cc(F)c(Cl)cc32)CC1,-6,-13,27*,8,-12,38*,58*
O=C(NCc1cccnc1)/C(=C/c1ccc(-c2cccc(Cl)c2)o1)S(=O)(=O)c1ccccc1,-15,-5,21,26,4,.,.
Clc1cc(Cl)cc(CN2CCN(c3ncc(Cc4ccccc4)cn3)CC2)c1,.,.,.,.,-7,.,.
COc1ccccc1NS(=O)(=O)c1ccc(C(=O)N2CCCC(C(F)(F)F)C2)cc1 (stereo unspecified),-9,9,.,16,-3,.,.
COC(=O)C1CCN(C(c2cc(OC)c(OC)c(OC)c2)c2sc3nc(C)nn3c2O)CC1 (stereo unspecified),5,7,23*,4,.,-10,3
COc1ccc(-c2ccc(C(=O)NCc3ccc(F)c(F)c3)c3occc23)c(C)c1,.,.,.,.,-3,.,.
COc1ccc(CCNC(=O)C(=O)NCCC2CCCCN2S(=O)(=O)c2cccs2)cc1 (stereo unspecified),-20,-12,.,29,-5,.,.
